NF-kB neuron act: compounds increasing NF-kB expression in human neuronal cells; fold change at 12.5 µM; hit rate 1.6% among 190,000; NF-kB reporter expression; stronger effect = higher value; in the data active = fold change above about 3.3
STAT1 act: increases IFN-gamma driven STAT1 reporter signal; NIH 3T3 STAT1-luciferase reporter, luminescence; 100% = IFN-gamma alone, no compound; activation (% of control), % at 5.5 µM; hit rate 2.6% among 200,000; AID 932;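 active = activation above the screen-wide mean activation plus 3 SD, cut at about 130% in these data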;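 also: raw ratio to IFN-gamma control signal so 100% means no change and 0% no light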
APP 5'UTR act: activates APP 5'UTR luciferase reporter; SH-SY5Y APP 5'UTR luciferase reporter, luminescence; zero percent = DMSO vehicle wells; activation, % at 2 µM; hit rate 1% among 190,000; AID 1276;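 active = activation above a set limit, based on mean plus 3 SD of controls, cut at about 140% in these data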
STAT3 inh: reduces IL-6 driven STAT3 reporter signal; AID 862; inhibition, % at 5.5 µM; U3A cells, IL-6 STAT3-luciferase reporter, luminescence; host cell line lacks STAT1; hit rate 0.89% among 190,000;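 active = inhibition above the mean inhibition across all screened compounds plus 3 SD, cut at about 44% in these data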;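 also: 0% = DMSO only wells and 100% = 100 µM nifuroxazide control wells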
STAT1 inh: inhibitors of IFN-gamma induced STAT1 signaling. NIH 3T3 STAT1-luciferase reporter, luminescence. inhibition, % at 5.5 µM. hit rate 0.35% among 200,000. AID 920;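 active = inhibition above a set limit, the mean inhibition across all tested compounds plus 3 SD, cut at about 34% in these data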;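 also: 0% = IFN-gamma with DMSO and 100% = IFN-gamma with 300 µM nifuroxazide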
STAT3 activator: STAT3 signaling activation. AID 871. U3A cells, IL-6 STAT3-luciferase reporter, luminescence; 100% = signal with IL-6 EC80 alone. hit rate 0.91% among 190,000. activation (% of control), % at 5.6 µM;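 active = activation above the screen-wide mean of compound activation plus 3 SD, cut at about 130% in these data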;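 also: 0% = background luminescence of wells with medium and substrate only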
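Test system: Human STAT1-deficient U3A cells with stable STAT3-luciferase reporter | Also added: Interleukin-6, 33 ng/mL | Timing: Compound pre-incubation 1 h before IL-6, then 6 h stimulation at 37 °C | Technique: Luciferase reporter luminescence | Read-out: Percent of IL-6-only median luminescence | Benchmarks: IL-6-only wells as 100% reference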
The depositor's hits bear a star; · = no result given. A selection: hits, their analogues and other compounds. The true share with any hit is near 5.1%.

SMILES	NF-kB neuron act	STAT1 act	APP 5'UTR act	STAT3 inh	STAT1 inh	STAT3 activator
CC(=Nc1ccccc1)C1=C(O)COC1=O	1.2	106	5	5	-7	102
O=C(Nc1ccc2c(c1)OCCO2)c1c(F)cccc1F	4*	123	112	7	-24	96
CN(C)/C=N/c1nc2ccc3c(c2s1)CCCC3	·	139*	102	0	-43	107
COc1cc(C(=O)Oc2ccccc2/C=N/NC(=O)c2ccc(Cl)cc2)cc(OC)c1OC	1.7	131*	-40	-10	-35	106
O=C(/C=C/c1cccs1)N1CCN(Cc2ccc3c(c2)OCO3)CC1	1.1	104	-8	-8	-4	111
CCCCCCCC[n+]1cccc2c3ccccc3ccc21	2	64	-20	87*	38*	29
COc1cc(/C=N/NC(=O)c2cccnc2)ccc1OCC(=O)Nc1ccccc1Cl	0.87	136*	-1	-3	-39	104
COC(=O)N(C)c1nc2ccccc2s1	1.3	112	17	18	-13	87
Nc1nc(SCC(=O)Nc2cc(C(F)(F)F)ccc2N2CCOCC2)n[nH]1	1.5	99	-8	6	3	99
Cc1cc2c(cc1C)CSC(c1c(O)ccc3ccccc13)SC2	1.1	103	21	7	-3	101
CC(=O)Nc1ccc(NC2=C/C(=N/S(=O)(=O)c3cccs3)c3ccccc3C2=O)cc1	0.16	15	-35	66*	90*	46
COc1ccc(C(=O)Nc2ccc(NC(=O)c3cccs3)cc2)cc1Cl	1.1	103	0	14	-4	90
CNc1nc(C)c(C(=O)OCc2ccccc2)s1	5*	116	28	0	-17	101
O=C1NN=COc2ccccc21	1	97	5	-28	3	133*
Fc1ccccc1SCc1nnc(-c2ccccc2Br)o1	7.2*	112	161*	20	-15	86
Cc1ccc(C)c(NC(=S)NC23CN4CN(CN(C4)C2)C3)c1	1	98	4	6	1	98
Cn1c(O)c(N=NC(=O)c2ccco2)c2ccccc21	2.5	121	176*	20	-24	86
CCN(CC)C(=O)COc1ccc(/C(C)=N/NC(=O)c2ccccc2O)cc1	1.6	94	-1	4	6	99
O=C(CNC(=O)c1cccs1)NCCN1CCC(Cc2ccccc2)CC1	1.2	90	6	3	12	99
OC(COc1ccc2cc(Br)ccc2c1)CN1CCOCC1 (centres undefined)	0.99	111	7	1	-11	100
COc1ccc2cc(C(N)=O)c(=Nc3ccc(C)cc3)oc2c1	1.3	138*	16	13	-43	98
CC(C)COc1ccc(C(=O)Nc2ccccc2[N+](=O)[O-])cc1	2.8	133*	83	6	-37	96
COc1cccc2cc(C(=O)c3ccc([N+](=O)[O-])cc3)oc12	2	135*	50	16	-41	90
CS(=O)(=O)c1ccc(C(=O)OCc2nnc(-c3ccccc3)o2)cc1[N+](=O)[O-]	1	84	16	9	16	93
O=[N+]([O-])c1ccc(-c2cc(-c3ccc(Cl)cc3)n[nH]2)cc1	1.7	138*	9	26	-44	83
SMILES	NF-kB neuron act	STAT1 act	APP 5'UTR act	STAT3 inh	STAT1 inh	STAT3 activator
O=C(NC(NNc1ccc([N+](=O)[O-])cc1)(C(F)(F)F)C(F)(F)F)c1ccccc1Cl	1	91	-11	8	10	98
CC(=O)N(CN1C(=O)c2ccc([N+](=O)[O-])cc2C1=O)c1cccc(C(=O)O)c1	0.93	95	-6	10	5	95
COc1ccc(N2CCN(c3cnc4ccccc4n3)CC2)cc1	2.2	133*	65	9	-38	101
CNS(=O)(=O)c1ccc2nc(NC(=O)/C=C/c3ccco3)sc2c1	1.1	131*	29	20	-33	87
CCOC(=O)c1nn(-c2ccc(Br)cc2)cc1C(=O)c1cccc2ccccc12	6.4*	111	7	20	-12	88
O=C(O)C1CCCCC1C(=O)NCc1ccc2c(c1)OCO2 (centres undefined)	1.2	96	8	4	2	98
CC1=CN2C(=N)/C(=C/c3ccc(Sc4ccc(C)cc4)o3)C(=O)N=C2S1	1.4	107	-13	-10	-8	109
